From PMC9796681 (British Journal of Clinical Pharmacology, 2022)
“And” between values parts separate entries of the source, which are not always exact repeats. Identical values can stand only once. “Also recorded” adds a separate entry of the source. Like-named read-outs stand apart in the source and are kept apart here.

Experiments:
[1] = cited from earlier work
[2] = one-compartment model; cited from earlier work
[3] = Population pharmacokinetic analysis; type: in vivo, human
Outline: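 Healthy young subjects: single 80 mg dose, fasting, sampled predose to 102 h. Gout patients: 40-160 mg/day at steady state (≥7 days after dose change), up to four samples at 1–24 h post-dose. Plasma assayed by HPLC-fluorescence, LLQ 0.005 µg mL-1. Two-compartment model, first-order elimination; power covariate model normalised to median; shared random effect on availability (FVAR); food tested on ka and F.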

[4] = two-compartment model; gouty; cited from earlier work
[5] = single dose 80 mg, healthy subjects

Cc1nc(-c2ccc(OCC(C)C)c(C#N)c2)sc1C(=O)O[C@@H]1O[C@H](C(=O)O)[C@@H](O)[C@H](O)[C@H]1O [Febuxostat glucuronide]
proportion of the febuxostat dose as glucuronide, excreted by the kidneys ([1]; published data): about 40%

Cc1nc(-c2ccc(OCC(C)C)c(C#N)c2)sc1C(=O)O [febuxostat]
ka, absorption rate constant [2]: 2.52 h⁻¹
BSV-CL/F, between-subject variability (coefficient of variation) ([3]; final model): 13.6% and 13.6 (37.4) %
BSV-FVAR, common variability on oral availability ([3]; final model): 27.7 (21.2) %
BSV-Vc/F, between-subject variability (coefficient of variation) ([3]; final model): 22% and 22.0 (35.4) %
BSV-Vp/F, between-subject variability (coefficient of variation) ([3]; final model): 19.5% and 19.5 (58.2) %
Covariate BMI (ϴ 7), power exponent on Vc/F ([3]; final model, body mass index, median 30.6 kg m^−2): 0.996
Covariate food on ka ([3]; final model, fed status): −0.869
Covariate food on oral availability ([3]; final model, fed status): −0.667
reduction of absorption rate constant ka by food ([3]; final model, fed versus fasted): 87%
reduction of oral availability (relative bioavailability) by food ([3]; final model, fed versus fasted): 67%
RUV-CV%, residual unexplained variability ([3]; final model, proportional residual error): 39.9 (10.1) %
absorption rate constant ka (ϴ 5), population mean ([3]; final two-compartment model): 3.6 h⁻¹ and 3.62 h⁻¹
apparent peripheral volume of distribution Vp/F (ϴ 4), population mean ([3]; final two-compartment model): 19.4 L
intercompartmental clearance Q (ϴ 3), population mean ([3]; final two-compartment model): 1.25 L/h
Vd/F ([3]; human, plasma, oral): 32.8 L
effect of mild and moderate hepatic impairment on the pharmacokinetics ([1]; Child-Pugh class A and B): no effect; also recorded: did not affect
CL/F ([1]; Japanese subjects who had gout or were hyperuricaemic): 9.9 L/h
reduction of apparent clearance by UGT polymorphisms ([1]; UGT six and 28 variants): 22%
ka, value assumed ([1]; assumed by Hirai et al): 2.18 h⁻¹
decline of plasma concentration over the dosage interval ([1]; dosage interval 24 h): up to 100 fold
CL/F ([1]; healthy African Americans): 10.5 L/h
CL/F ([1]; healthy Chinese subjects): 5.3 Lh^−1
effect of food on the extent of absorption (AUC0-48) ([1]; healthy subjects, 48 h): negligible effect; also recorded: reduce the rate but not the extent of absorption
cleared by phase I metabolism (oxidation) ([1]; healthy subjects): ~ 35%
cleared by phase II metabolism (glucuronidation) ([1]; healthy subjects): ~ 40%
febuxostat eliminated from plasma in the first 9 h post-dose ([1]; healthy subjects): 81%
reduction in AUC0-24 with food ([1]; healthy subjects): 20%
reduction in C max with food ([1]; healthy subjects): 50%
mean initial half-life [1, 5]: 2 h
mean terminal half-life [1, 5]: 14 h
Residual CV [4]: 71%
Vc/F, final estimate [4]: 32.2 L
Vp/F, final estimate [4]: 22.2 L
ka, absorption rate constant [4]: 13 h⁻¹
